Results as given in ChEMBL document CHEMBL4024749, “Discovery of 3,5-Diphenyl-4-methyl-1,3-oxazolidin-2-ones as Novel, Potent, and Orally Available Δ-5 Desaturase (D5D) Inhibitors” (J Med Chem, 2017).

Key:
Liver [1] = experiment: Metabolic stability in human liver microsomes; assay type: ADME, microsome
[2] = biological target: Acyl-CoA (8-3)-desaturase (Homo sapiens, UniProt O60427); experiment: Inhibition of D5D in human HepG2 cells assessed as [14C]AA formation from [14C]DGLA preincubated for 30 mins followed by [14C]eicosatrienoic acid addition measured after 3 hrs by TLC analysis; assay type: cell-based
In short: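 HepG2 plated at 1 × 10^5 cells/well, cultured overnight in DMEM/10% FBS, PBS-washed, then preincubated 30 min at 37 °C with compound in DMEM with penicillin/streptomycin and 0.3% BSA. 0.1 μCi [14C]eicosatrienoic acid added and cells incubated 3 h at 37 °C; lipids saponified overnight at 55 °C with NaOH, acidified, extracted with chloroform/MeOH, separated by TLC.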

[3] = biological target: Acyl-CoA (8-3)-desaturase (Rattus norvegicus, UniProt Q920R3); experiment: Displacement of [3H]T-3364366 from D5D in rat liver microsomal membrane preincubated for 15 mins followed by radioligand addition measured after 150 mins by TopCount microscintillation counting assay; assay type: cell membranes
In short: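 Rat liver microsome fraction (30 μg/well) preincubated 15 min with test compound at room temperature in 10 mM Tris-HCl pH 7.5, 100 mM KCl, 10 mM NaF buffer, 200 μL/well; bound ligand trapped on GF/C filters, washed 5× with ice-cold buffer, counted by scintillation. Nonspecific binding with 10 μM unlabeled T-3364366; IC50 from three-parameter logistic fit.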

[4] = Drug level in human hepatocytes treated with 5-(4-Fluorophenyl)-3-(3-methoxyphenyl)-1,3-oxazolidin-2-one by LC-MS/MS analysis; assay type: ADME, cell-based, Hepatocyte
Liver [5] = experiment: Metabolic stability in mouse liver microsomes; assay type: ADME, microsome
[6] = MRT (0 to 8 hrs) in mouse at 0.1 mg/kg, iv or 1 mg/kg, po measured; assay type: ADME, organism-based; conditions: in vivo
[7] = AUC (0 to 8 hrs) in mouse at 0.1 mg/kg, iv or 1 mg/kg, po; assay type: ADME, organism-based; conditions: in vivo
[8] = Oral bioavailability in mouse at 0.1 mg/kg, iv or 1 mg/kg administered as cassette dose up to 8 hrs; assay type: ADME, organism-based; conditions: in vivo
Mus musculus [9] = experiment: In vivo inhibition of D5D in C57BL/6J mouse liver assessed as decrease in AA/DGLA ratio by measuring inhibition index at 3 mg/kg, qd administered via oral gavage for 4 days by HPLC analysis relative to control; assay type: functional; conditions: 96 h
In short: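 Male C57BL/6J mice, 7–9 weeks old, on normal chow, individually caged; 3 mg/kg suspension in 0.5% methylcellulose by gavage each morning at 10 mL/kg for 4 days. Liver taken next morning; phospholipid fraction from about 40 mg tissue labeled, AA and DGLA measured by HPLC; AA/DGLA decrease versus vehicle group taken as 100%.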

CYP2C9 = CYP2C9 (Homo sapiens, UniProt P11712); experiment: Inhibition of CYP2C9 (unknown origin) at 10 uM
[10] = AUC (0 to 8 hrs) in mouse at 1 mg/kg, po administered as cassette dose; assay type: ADME, organism-based; parameters: time < 8 hr, dose 1 mg/kg, route oral; conditions: in vivo
Mus musculus [11] = experiment: In vivo inhibition of D5D in C57BL/6J mouse liver assessed as decrease in AA/DGLA ratio by measuring inhibition index at 3 mg/kg, qd administered via oral gavage for 4 days by HPLC analysis relative to control; conditions: 96 h
[12] = MRT (0 to 8 hrs) in mouse at 1 mg/kg, po administered as cassette dose; assay type: ADME, organism-based; conditions: in vivo
[13] = Drug level in mouse hepatocytes treated with 5-(4-Fluorophenyl)-3-(3-methoxyphenyl)-1,3-oxazolidin-2-one by LC-MS/MS analysis; assay type: ADME, cell-based, Hepatocyte
hERG (KCNH2) = hERG (KCNH2) (Homo sapiens, UniProt Q12809); experiment: Inhibition of human ERG at 10 uM by patch clamp assay
Mus musculus [14] = experiment: In vivo inhibition of D5D in ApoE knockout mouse assessed as decrease in AA/DGLA ratio at 0.3 mg/kg, po qd dosed via gavage for 2 weeks by HPLC analysis; assay type: functional; conditions: 336 h
In short: (§1)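 ApoE KO mice, 13 weeks old, fed Western diet for 2 weeks; from day after diet start, dosed by gavage each morning at 10 mL/kg with suspension (0.3–3 mg/kg). Livers taken morning after final dose; phospholipid AA and DGLA measured by HPLC after labeling; AA/DGLA decrease relative to vehicle group as 100%.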

Mus musculus [15] = experiment: In vivo inhibition of D5D in ApoE knockout mouse assessed as decrease in AA/DGLA ratio at 3 mg/kg, po qd dosed via gavage for 2 weeks by HPLC analysis; assay type: functional; conditions: 336 h; in short: as §1
Cytochrome P450 2C9 = Cytochrome P450 2C9 (Homo sapiens, UniProt P11712); experiment: Inhibition of CYP2C9 (unknown origin); assay type: ADME
[16] = Induction of CYP3A (unknown origin); assay type: ADME; conditions: human
Canis familiaris = experiment: Cardiotoxicity in dog at 5 mg/kg, iv by ECG analysis; assay type: toxicity, organism-based, Canis lupus familiaris; conditions: in vivo
Mus musculus [17] = experiment: In vivo inhibition of D5D in ApoE knockout mouse assessed as decrease in AA/DGLA ratio at 1 mg/kg, po qd dosed via gavage for 2 weeks by HPLC analysis; assay type: functional; conditions: 336 h; in short: as §1
Cytochrome P450 2C8 = biological target: T1, Cytochrome P450 2C8 (Homo sapiens, UniProt P10632); experiment: Inhibition of CYP2C8 (unknown origin); assay type: ADME
T1 sequence (P10632 whole entry): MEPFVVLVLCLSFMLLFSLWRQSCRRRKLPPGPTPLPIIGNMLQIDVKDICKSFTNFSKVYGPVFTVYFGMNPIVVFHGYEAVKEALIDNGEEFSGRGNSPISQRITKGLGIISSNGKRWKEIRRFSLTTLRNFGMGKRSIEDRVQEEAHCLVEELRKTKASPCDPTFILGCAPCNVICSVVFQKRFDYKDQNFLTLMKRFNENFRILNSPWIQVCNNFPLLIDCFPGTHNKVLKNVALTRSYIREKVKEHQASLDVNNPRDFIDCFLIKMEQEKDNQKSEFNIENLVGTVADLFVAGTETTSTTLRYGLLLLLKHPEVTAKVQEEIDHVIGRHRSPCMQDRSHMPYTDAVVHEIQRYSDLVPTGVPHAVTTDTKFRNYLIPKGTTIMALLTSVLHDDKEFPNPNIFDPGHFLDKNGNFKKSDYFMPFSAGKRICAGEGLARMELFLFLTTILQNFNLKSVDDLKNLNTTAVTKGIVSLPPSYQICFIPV

[18] = Ratio of Cmax in dog ECG model at 5 mg/kg, iv to Cmax in ApoE knockout mouse at 1 mg/kg, po qd dosed via gavage for 2 weeks; assay type: ADME, organism-based; conditions: in vivo, 336 h
Cytochrome P450 3A4 = Cytochrome P450 3A4 (Homo sapiens, UniProt P08684); experiment: Inhibition of CYP3A4 (unknown origin); assay type: ADME
Cytochrome P450 2D6 = Cytochrome P450 2D6 (Homo sapiens, UniProt P10635); experiment: Inhibition of CYP2D6 (unknown origin); assay type: ADME
[19] = Cmax in ApoE knockout mouse at 1 mg/kg, po qd dosed via gavage for 2 weeks by HPLC analysis; assay type: ADME, organism-based; parameters: dose 1 mg/kg, route oral; conditions: in vivo
[20] = Cmax in dog at 5 mg/kg, iv; assay type: ADME, organism-based, Canis lupus familiaris; parameters: dose 5 mg/kg, route intravenous; conditions: in vivo

Chain of Acyl-CoA (8-3)-desaturase (Rattus norvegicus, UniProt Q920R3) (Q920R3 whole entry): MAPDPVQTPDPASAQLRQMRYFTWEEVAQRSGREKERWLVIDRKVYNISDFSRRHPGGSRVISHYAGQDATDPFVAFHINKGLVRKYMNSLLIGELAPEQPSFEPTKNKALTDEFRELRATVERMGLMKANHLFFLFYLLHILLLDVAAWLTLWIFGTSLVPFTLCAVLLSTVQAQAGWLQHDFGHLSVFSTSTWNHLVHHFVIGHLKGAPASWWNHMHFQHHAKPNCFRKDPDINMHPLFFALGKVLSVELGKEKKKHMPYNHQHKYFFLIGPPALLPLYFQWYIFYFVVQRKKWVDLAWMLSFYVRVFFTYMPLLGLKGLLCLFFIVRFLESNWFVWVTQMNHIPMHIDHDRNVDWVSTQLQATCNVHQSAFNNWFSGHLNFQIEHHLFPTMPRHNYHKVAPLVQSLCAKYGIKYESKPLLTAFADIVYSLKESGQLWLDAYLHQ
Chain of Acyl-CoA (8-3)-desaturase (Homo sapiens, UniProt O60427) (O60427 whole entry): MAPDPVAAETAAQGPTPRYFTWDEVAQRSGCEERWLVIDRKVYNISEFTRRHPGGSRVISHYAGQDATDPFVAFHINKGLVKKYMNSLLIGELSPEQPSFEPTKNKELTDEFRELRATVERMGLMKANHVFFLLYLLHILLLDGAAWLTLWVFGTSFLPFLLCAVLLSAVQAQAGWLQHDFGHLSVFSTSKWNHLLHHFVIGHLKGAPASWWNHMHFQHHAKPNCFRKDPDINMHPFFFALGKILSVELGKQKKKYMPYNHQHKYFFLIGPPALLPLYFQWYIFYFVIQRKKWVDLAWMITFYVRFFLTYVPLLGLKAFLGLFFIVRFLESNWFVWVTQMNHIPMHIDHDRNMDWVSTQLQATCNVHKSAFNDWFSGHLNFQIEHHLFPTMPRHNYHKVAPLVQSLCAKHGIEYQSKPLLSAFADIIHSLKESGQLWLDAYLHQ
Chain of CYP2C9 (P11712 whole entry): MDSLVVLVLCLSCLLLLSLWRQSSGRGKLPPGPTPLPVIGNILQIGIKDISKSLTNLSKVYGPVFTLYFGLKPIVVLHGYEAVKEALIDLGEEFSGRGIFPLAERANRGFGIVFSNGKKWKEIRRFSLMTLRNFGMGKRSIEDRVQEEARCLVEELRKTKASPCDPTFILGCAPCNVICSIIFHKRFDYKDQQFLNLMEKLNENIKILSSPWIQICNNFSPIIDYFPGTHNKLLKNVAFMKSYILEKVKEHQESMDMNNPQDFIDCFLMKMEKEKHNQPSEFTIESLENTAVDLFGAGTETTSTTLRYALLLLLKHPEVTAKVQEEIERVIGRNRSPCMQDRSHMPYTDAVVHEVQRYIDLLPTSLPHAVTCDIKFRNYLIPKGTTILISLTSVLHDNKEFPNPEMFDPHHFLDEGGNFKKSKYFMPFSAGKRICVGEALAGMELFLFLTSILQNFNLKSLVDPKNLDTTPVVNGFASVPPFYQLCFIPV
Chain of hERG (KCNH2) (Q12809 whole entry): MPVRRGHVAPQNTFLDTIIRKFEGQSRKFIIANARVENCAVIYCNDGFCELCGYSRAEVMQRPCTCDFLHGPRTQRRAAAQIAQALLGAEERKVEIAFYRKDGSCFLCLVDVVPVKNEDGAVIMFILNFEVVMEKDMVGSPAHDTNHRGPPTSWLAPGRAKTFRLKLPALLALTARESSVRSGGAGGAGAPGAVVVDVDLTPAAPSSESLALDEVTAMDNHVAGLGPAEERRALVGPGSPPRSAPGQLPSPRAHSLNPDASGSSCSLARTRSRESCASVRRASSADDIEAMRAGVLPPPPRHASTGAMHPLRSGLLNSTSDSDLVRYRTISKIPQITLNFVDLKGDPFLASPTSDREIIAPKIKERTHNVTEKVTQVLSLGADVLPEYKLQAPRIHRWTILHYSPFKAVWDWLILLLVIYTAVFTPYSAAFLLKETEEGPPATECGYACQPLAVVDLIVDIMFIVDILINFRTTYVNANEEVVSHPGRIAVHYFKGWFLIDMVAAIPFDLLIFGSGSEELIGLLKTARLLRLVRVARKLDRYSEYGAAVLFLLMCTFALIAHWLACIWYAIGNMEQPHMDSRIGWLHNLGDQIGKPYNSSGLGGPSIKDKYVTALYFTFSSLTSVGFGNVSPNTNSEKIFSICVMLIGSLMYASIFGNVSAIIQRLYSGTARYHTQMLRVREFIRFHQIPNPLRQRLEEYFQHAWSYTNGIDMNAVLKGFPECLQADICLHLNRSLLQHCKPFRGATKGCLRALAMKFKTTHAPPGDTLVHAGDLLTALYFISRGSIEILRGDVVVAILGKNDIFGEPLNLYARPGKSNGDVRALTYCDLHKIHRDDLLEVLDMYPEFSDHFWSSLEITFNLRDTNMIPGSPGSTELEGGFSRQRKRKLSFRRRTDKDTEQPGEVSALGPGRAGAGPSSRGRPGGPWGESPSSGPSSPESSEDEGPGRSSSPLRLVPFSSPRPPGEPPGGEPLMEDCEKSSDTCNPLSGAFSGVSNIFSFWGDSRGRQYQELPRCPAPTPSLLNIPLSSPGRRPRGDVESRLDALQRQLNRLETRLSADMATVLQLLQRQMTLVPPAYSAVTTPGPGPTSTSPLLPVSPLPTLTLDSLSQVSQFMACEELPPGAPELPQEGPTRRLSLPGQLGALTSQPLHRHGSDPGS
Chain of Cytochrome P450 2C9 (P11712 whole entry): as the sequence (P11712 whole entry) above
Chain of Cytochrome P450 3A4 (P08684 whole entry): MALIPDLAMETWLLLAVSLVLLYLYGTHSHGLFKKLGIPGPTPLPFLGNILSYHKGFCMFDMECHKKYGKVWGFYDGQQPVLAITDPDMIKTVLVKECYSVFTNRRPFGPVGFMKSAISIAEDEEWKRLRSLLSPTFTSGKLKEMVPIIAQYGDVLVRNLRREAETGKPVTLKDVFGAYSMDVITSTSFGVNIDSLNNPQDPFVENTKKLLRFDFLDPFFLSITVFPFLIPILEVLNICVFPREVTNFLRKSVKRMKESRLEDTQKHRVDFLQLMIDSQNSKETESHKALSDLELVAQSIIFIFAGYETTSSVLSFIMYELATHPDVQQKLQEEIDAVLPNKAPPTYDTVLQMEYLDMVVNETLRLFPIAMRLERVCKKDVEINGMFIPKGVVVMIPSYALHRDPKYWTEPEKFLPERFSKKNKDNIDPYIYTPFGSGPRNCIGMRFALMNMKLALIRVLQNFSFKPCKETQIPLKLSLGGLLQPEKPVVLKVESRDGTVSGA
Chain of Cytochrome P450 2D6 (P10635 whole entry): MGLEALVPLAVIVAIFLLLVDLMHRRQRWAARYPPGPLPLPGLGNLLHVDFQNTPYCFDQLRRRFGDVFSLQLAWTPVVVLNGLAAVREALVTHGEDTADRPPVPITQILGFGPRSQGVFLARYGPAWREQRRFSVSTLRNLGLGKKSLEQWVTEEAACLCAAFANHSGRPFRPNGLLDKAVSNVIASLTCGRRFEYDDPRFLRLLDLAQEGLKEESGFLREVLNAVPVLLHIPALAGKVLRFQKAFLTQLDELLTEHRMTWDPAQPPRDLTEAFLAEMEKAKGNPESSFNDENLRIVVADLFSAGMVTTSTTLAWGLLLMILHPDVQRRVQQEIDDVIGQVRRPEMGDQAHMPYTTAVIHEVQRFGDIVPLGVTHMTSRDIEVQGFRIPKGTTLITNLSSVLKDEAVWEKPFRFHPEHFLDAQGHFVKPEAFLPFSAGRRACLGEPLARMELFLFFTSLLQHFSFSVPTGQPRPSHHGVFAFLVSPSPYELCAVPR

O=C1OC(c2ccc(F)cc2)CN1c1ccccc1 (racemic)
Stability (Liver [1]): 45 µL/min/mg | IC50 [2]: 0.19 µM | IC50 [3]: 0.15 µM

O=C1OC(c2ccc(F)cc2)CN1c1cccc(O)c1 (centres undefined)
Drug metabolism [4]: Metabolite_Detected

O=C1OC(c2ccc(F)cc2)CN1Cc1ccc(Cl)cc1Cl (racemic)
IC50 [2]: 0.15 µM | IC50 [3]: 0.079 µM

N#Cc1cccc(N2CC(c3ccc(F)cc3)OC2=O)c1 (racemic)
Stability (Liver [5]): 94 µL/min/mg | IC50 [2]: 0.17 µM | IC50 [3]: 0.078 µM

C[C@H]1[C@H](c2ccc(F)cc2)OC(=O)N1c1cc(Cl)cc(C#N)c1
MRT last [6]: 4.2 h | AUC(0-t) [7]: 974 ng·h/mL | bioavailability [8]: 74.4% | inhibition in vivo at 3 mg/kg (Mus musculus [9]): 71% | IC50 [2]: 0.00052 µM | inhibition at 10 µM (CYP2C9): 44.2% | IC50 [3]: < 0.001 µM

C[C@H]1[C@H](c2ccc(F)cc2)OC(=O)N1c1cccc(C#N)c1
Stability (Liver [5]): 24 µL/min/mg | AUC(0-t) at 8 h [10]: 2080 ng·h/mL | bioavailability [8]: 87.2% | inhibition in vivo at 3 mg/kg (Mus musculus [11]): 42% | IC50 [2]: 0.0087 µM | IC50 [3]: 0.0053 µM | MRT last [12]: 3.4 h

CC1(C)C(c2ccc(F)cc2)OC(=O)N1c1cccc(C#N)c1 (racemic)
IC50 [3]: 0.45 µM

O=C1OC(c2ccc(F)cc2)CN1c1cccc(Cl)c1 (racemic)
Stability (Liver [1]): 72 µL/min/mg | IC50 [2]: 0.055 µM | IC50 [3]: 0.023 µM

C[C@H]1[C@H](c2ccc(F)cc2)OC(=O)N1c1cc(F)cc(C#N)c1 (racemic)
AUC(0-t) at 8 h [10]: 1200 ng·h/mL | bioavailability [8]: 61% | inhibition in vivo at 3 mg/kg (Mus musculus [11]): 63% | IC50 [2]: 0.0037 µM | IC50 [3]: 0.004 µM | MRT last [12]: 3.8 h

O=C1OC(c2ccc(F)cc2)CN1c1cccc(OS(=O)(=O)O)c1 (centres undefined)
Drug metabolism [4]: Metabolite_Detected | Drug metabolism [13]: Metabolite_Detected

C[C@H]1[C@H](c2ccc(F)cc2)OC(=O)N1c1cc(C#N)cc(C#N)c1
MRT last [6]: 4 h | AUC(0-t) [7]: 891 ng·h/mL | inhibition at 10 µM (hERG (KCNH2)): 30.7% | inhibition in vivo at 0.3 mg/kg (Mus musculus [14]): 61% | inhibition in vivo at 3 mg/kg (Mus musculus [15]): 66% | inhibition (INH) (Cytochrome P450 2C9): Not Active | Activity [16]: Not Active | Activity (Canis familiaris): Non-Toxic | inhibition in vivo at 1 mg/kg (Mus musculus [17]): 67% | bioavailability [8]: 53.3% | inhibition (INH) (Cytochrome P450 2C8): Not Active | inhibition in vivo at 3 mg/kg (Mus musculus [9]): 74% | IC50 [2]: 0.0015 µM | inhibition at 10 µM (CYP2C9): 28.5% | Ratio [18]: > 25 | inhibition (INH) (Cytochrome P450 3A4): Not Active | IC50 [3]: 0.0015 µM | inhibition (INH) (Cytochrome P450 2D6): Not Active | Cmax [19]: 280 ng/mL | Cmax [20]: 7150 ng/mL

O=C1OC(c2ccc(F)cc2)CN1c1cccc(F)c1 (racemic)
Stability (Liver [1]): 81 µL/min/mg | IC50 [2]: 0.17 µM | IC50 [3]: 0.051 µM

Cn1c(=O)n(Cc2cc(O)c(Cl)cc2Cl)c2ccccc21
IC50 [3]: 0.039 µM

C[C@H]1[C@H](c2ccc(F)cc2)OC(=O)N1c1cccc(C#N)c1 (racemic)
IC50 [2]: 0.0089 µM | IC50 [3]: 0.013 µM

COc1ccc(OC)c(N2CC(c3ccc(F)cc3)OC2=O)c1 (racemic)
IC50 [2]: 0.018 µM | IC50 [3]: 0.013 µM

COc1ccc(OC)c(N2CCN(C(=O)c3ccc(Cl)cc3)C(C)C2=O)c1 (racemic)
IC50 [3]: 0.36 µM

COc1ccc(CN(C)C(=O)c2ccc3c(c2)OCO3)c(OC)c1
IC50 [3]: 0.31 µM

C[C@@H]1[C@H](c2ccc(F)cc2)OC(=O)N1c1cccc(C#N)c1 (racemic)
Stability (Liver [5]): 7 µL/min/mg | Stability (Liver [1]): 21 µL/min/mg | IC50 [3]: 0.41 µM

N#Cc1cccc(N2C[C@@H](c3ccc(F)cc3)OC2=O)c1
IC50 [3]: > 10 µM

CCn1cc(C(=O)N(C)C(C)c2ccc(F)cc2)c2ccccc21 (racemic)
IC50 [3]: 0.047 µM

C[C@@H]1[C@@H](c2ccc(F)cc2)OC(=O)N1c1cccc(C#N)c1
IC50 [3]: 5.8 µM

O=C1OC(c2ccccc2)CN1Cc1cc(O)c(Cl)cc1Cl (racemic)
IC50 [2]: 1.1 µM | IC50 [3]: 0.012 µM

N#Cc1cccc(N2C[C@H](c3ccc(F)cc3)OC2=O)c1
Stability (Liver [5]): 50 µL/min/mg | Stability (Liver [1]): 4 µL/min/mg | IC50 [2]: 0.06 µM | IC50 [3]: 0.049 µM

O=C1OC(c2ccc(F)cc2)CN1c1cccc(O[C@@H]2O[C@H](CO)[C@@H](O)[C@H](O)[C@H]2O)c1 (some centres undefined)
Drug metabolism [4]: Metabolite_Detected | Drug metabolism [13]: Metabolite_Detected
